Assay results from the array DNA melting data of Ke et al. (doi:10.1101/2024.01.08.574731).

Columns and labels:
[1] = folding enthalpy; higher = less favourable; fluorescence melt of hairpins on a sequencing array, two-state fit; settings: sodium 0.088 M
Method in brief: (§1)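 Folding enthalpy and melting temperature come from bootstrapped two-state fits to Cy3 fluorescence of library hairpins carrying annealed Cy3 and quencher oligos on a sequenced MiSeq flow cell. Imaging was done in 50 mM Na-HEPES pH 8.0, 25 mM NaCl, stepping by 2.5 °C up to 60 °C, and signals were normalised to pre-quench Cy3 and to control constructs. Results of four replicates were combined by inverse variance, and fitted temperatures were raised by 9.35 °C to match UV melts.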

[2] = melting temperature; fluorescence melt of hairpins on a sequencing array, two-state fit, raised by 9.35 °C to match UV melts; settings: sodium 0.088 M
Method in brief: as §1

Sequence	folding enthalpy [1]	Tm [2]
GTGATGGGAAACTATCGC (.(((.(....).))).)	-23.4 kcal/mol	35.2 °C
GCGGCTGCCGC ((((...))))	-31.2 kcal/mol	57.1 °C
GGAGAGGGAAACCCCTCC ((((.((....)).))))	-28.6 kcal/mol	45 °C
GATCCGCTGCGGATC ((((((...))))))	-48.3 kcal/mol	57.5 °C
GACCCACGAAAGTGGTC (((.(((....))))))	-13.3 kcal/mol	51.5 °C
GGCGGACCGAAAGGTGCC (((..(((....))))))	-19.9 kcal/mol	55.1 °C
GGTGTCGAAAGACCTACC ((((((....)))..)))	-16.1 kcal/mol	33.8 °C
CGTGCGGAAACGCGCACG ((((((....)))..)))	-34.2 kcal/mol	64 °C
CGAGCGGAAACGCTTTCG ((((((....)))..)))	-11.8 kcal/mol	30.4 °C
GACAGCGAAAGCTTGGTC ((((((....)))..)))	-17.9 kcal/mol	40 °C
GAGTGACGAAAGTCCTC (((.(((....))))))	-19.5 kcal/mol	47.9 °C
GCCCCGCGAAAGCGGAGC ((.((((....)))).))	-22 kcal/mol	68.1 °C
CGCGGTCGGAAACGAGCG (((..(((....))))))	-15.1 kcal/mol	56.1 °C
GTATAGCGAAAGCTTTAC (((.(((....))).)))	-22 kcal/mol	40.9 °C
GATCTTTAATAAGATC ((((((....))))))	-31.1 kcal/mol	40.9 °C
GGACGCGAAAGCGACTCC ((((((....)))..)))	-11.6 kcal/mol	46.2 °C
GTGCATGGAAACGTGCAC (((((.(....).)))))	-47 kcal/mol	55.8 °C
GATCCACCAGTGGATC ((((((....))))))	-50.8 kcal/mol	56.1 °C
GGCCCTGGAAACAAGGCC ((((.((....)).))))	-36.7 kcal/mol	48.3 °C
GTTGCGGCGAAAGCCAAC (((..(((....))))))	-14.7 kcal/mol	37.8 °C
CGTGCTCGGAAACGAACG (((..(((....))))))	-5.98 kcal/mol	21.2 °C
GTACACCCGAAAGGGTAC (((..(((....))))))	-9.29 kcal/mol	33 °C
GGCGACGGAAACACCGCC ((((..(....)..))))	-29.3 kcal/mol	44.5 °C

Sequence	folding enthalpy [1]	Tm [2]
GAATCGGGAAACCGATCC (.(((((....))))).)	-15.6 kcal/mol	39 °C
GTTGCCGGAAACGGTAGC (.(.(((....))).).)	-17.2 kcal/mol	39.7 °C
GGCTTCGGAAACGAAACC ((.((((....)))).))	-25.4 kcal/mol	44.8 °C
GTCGAACCGAAAGGTGAC (((..(((....))))))	-18 kcal/mol	42 °C
GAGGCAACGAAAGTTCTC (((..(((....))))))	-11.3 kcal/mol	24.4 °C
GCCGTCGAAAGACGCGGC ((((((....)))..)))	-15 kcal/mol	61.3 °C
GCTTGGCGAAAGCTCAGC (((..((....))..)))	-15.2 kcal/mol	41.1 °C
GTATTGACGAAAGTCTAC (((..(((....))))))	-8.47 kcal/mol	25.1 °C
GTCCGTCGAAAGACAGAC (((.(((....))).)))	-22.3 kcal/mol	47 °C
GATCATAGCAATGATC ((((((....))))))	-40.3 kcal/mol	47.4 °C
GTGTTTGGAAACAAGCAC (((.(((....))).)))	-30.5 kcal/mol	46.6 °C
GGTTCCCGAAAGGGGACC (((.(((....))).)))	-30.8 kcal/mol	67.6 °C
GTCGCAGAAATGCGAC ((((((....))))))	-38.1 kcal/mol	69.1 °C
GGATGGGGAAACCCACCC ((.((((....)))).))	-24.1 kcal/mol	45.1 °C
GTATTAGCGAAAGCTTAC (((..(((....))))))	-12.8 kcal/mol	25.5 °C
GATCCGACGCCGGATC ((((((....))))))	-36.7 kcal/mol	56.7 °C
GCGGAGCGAAAGCTGAGC ((..(((....)))..))	-14.6 kcal/mol	56.5 °C
GTCAACGAAAGTTTGGAC ((((((....)))..)))	-13.8 kcal/mol	27.8 °C
GCGTCCGCGAAAGCGCGC (((..(((....))))))	-16.9 kcal/mol	53.5 °C
CGCAAACGGAAACGTGCG (((..(((....))))))	-36.2 kcal/mol	50.9 °C
GATCCGAATCGGATC ((((((...))))))	-36 kcal/mol	55 °C
GAGTAGACGAAAGTCCTC (((..(((....))))))	-14.1 kcal/mol	32.8 °C
GGGCCAGGAAACTAGCCC ((((.((....)).))))	-27.3 kcal/mol	48.6 °C
